Only some compounds are listed: those with a hit (about 1.5% of all), similar ones and a draw of the others.
CXCR6 block: inhibitors of human CXCR6 receptor | CHO-K1 PathHunter CXCR6 beta-arrestin, luminescence | AID 602244 | inhibition, % at 20 µM | 360,000 tested, 0.36% active; in the data active = inhibition above about 34%, passing the limit was not always enough;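 also: antagonist mode with CXCL16 agonist at 10 nM final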
APJ antagonist: blocks the human apelin receptor APJ | P35414 | CHO-K1 APJ beta-arrestin complementation, luminescence | inhibition, % at 20 µM | 330,000 tested, 0.32% active | AID 2521;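 active = inhibition above about 40% at 20 µM, limit read from the data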;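 also: cells challenged with 10 nM apelin-13 agonist together with compound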
CCR6 antagonist: CCR6 (human) receptor antagonism; P51684; CHO-K1 CCR6 PathHunter beta-arrestin, luminescence, CCL20-stimulated; inhibition, % at 20 µM; 340,000 tested, 0.49% active; AID 493098;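 active = compounds whose inhibition of the agonist-driven luminescence signal at 20 µM reaches about 50%, limit read from the data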;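 also: cells stimulated with CCL20 at 14 nM final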
Target sequence (P51684 whole entry, looked up): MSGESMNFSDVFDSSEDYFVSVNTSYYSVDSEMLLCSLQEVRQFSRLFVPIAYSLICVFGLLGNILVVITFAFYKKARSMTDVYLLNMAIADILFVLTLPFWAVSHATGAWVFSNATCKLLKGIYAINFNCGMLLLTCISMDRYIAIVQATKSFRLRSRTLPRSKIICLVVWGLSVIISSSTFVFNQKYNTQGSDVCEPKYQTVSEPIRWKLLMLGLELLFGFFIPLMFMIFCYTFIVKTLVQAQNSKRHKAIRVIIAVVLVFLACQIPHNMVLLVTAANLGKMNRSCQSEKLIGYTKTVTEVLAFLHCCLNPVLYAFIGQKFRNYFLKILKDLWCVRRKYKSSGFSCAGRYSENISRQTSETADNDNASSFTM
EBI2 antag: EBI2 (human) antagonism. P32249. EBI2 beta-arrestin recruitment, luminescence, 7a,25-OHC stimulated. inhibition, % at 5 µM. 360,000 tested, 0.81% active; in the data active = inhibition above about 38%;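 also: enzyme fragment complementation signal reports receptor beta-arrestin coupling in cells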
Target sequence (P32249 whole entry, looked up, the tested form may be a part): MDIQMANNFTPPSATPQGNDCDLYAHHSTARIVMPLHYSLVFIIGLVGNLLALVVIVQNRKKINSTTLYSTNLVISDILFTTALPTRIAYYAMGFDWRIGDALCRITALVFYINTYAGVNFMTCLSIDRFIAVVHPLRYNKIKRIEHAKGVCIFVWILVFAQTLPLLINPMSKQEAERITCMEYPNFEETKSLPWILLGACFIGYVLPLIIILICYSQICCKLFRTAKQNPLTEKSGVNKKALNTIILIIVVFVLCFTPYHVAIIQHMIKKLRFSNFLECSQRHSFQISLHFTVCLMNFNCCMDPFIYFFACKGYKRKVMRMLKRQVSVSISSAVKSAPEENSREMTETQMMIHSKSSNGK
APJ ag: agonists of human APJ apelin receptor. AID 2520. CHO-K1 APJ PathHunter beta-arrestin, luminescence; 0% DMSO wells, 100% apelin. 330,000 tested, 0.11% active. activation, % at 20 µM;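 active = activation more than six SD over the plate average, tested at 20 µM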
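Test system – PathHunter CHO-K1 APJ (AGTRL-1) beta-arrestin reporter cells · Input – 1000 cells/well · Compound – single test compound dose, 20 µM final, 1% DMSO · Times – compound stimulation 90 min at 25 °C, detection 60 min · Technique – beta-gal luminescence · Read-out basis – APJ–arrestin association signal · Control set – negative DMSO alone, positive Apelin-13 at 10 nM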
CXCR6 confirm: CXCR6 antagonism confirmation, single concentration. shares compounds with CXCR6 block. CHO-K1 CXCR6 PathHunter beta-arrestin, luminescence. inhibition, % at 20 µM. 700 tested, 65% active;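 active = mean inhibition over four retests above 40%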;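 also: receptor stimulated with 10 nM CXCL16 agonist; beta-galactosidase fragment complementation upon beta-arrestin recruitment to receptor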
Hits are given with their value; 0 = inactive; - = no result given.

SMILES | CXCR6 block | APJ antagonist | CCR6 antagonist | EBI2 antag | APJ ag | CXCR6 confirm
O=C(/C=C/c1ccc(Cl)cc1)N(c1ccccn1)C1CCCCC1 | 59 | 0 | 0 | 0 | 0 | 0
N=C1SCC(=O)N1c1ncc(Cc2ccccc2Cl)s1 | 51 | - | - | 0 | - | 58
C=CCN(CC=C)C(=S)NC(=O)c1ccc(C)c(Br)c1 | 48.9 | 0 | 0 | 0 | 0 | 54.4
Cc1cccc2c1N(C)C(=O)C2=O | 0 | 0 | 0 | 0 | 0 | -
COc1ccc(NC(=O)c2ccc(F)c(F)c2)c2ccccc12 | 0 | 0 | 0 | 0 | 0 | -
Cc1ccc(C(=O)NNC(=S)NC(=O)c2ccccc2)cc1 | 36 | 0 | - | 0 | 0 | 44
CN1CCN(c2c(/C=N/O)c3ccccc3n2C)CC1 | 0 | 0 | 0 | 0 | 0 | -
S=C(NNC(=S)Nc1ccc(Cl)cc1)NNc1ccccc1 | 0 | - | - | 0 | - | -
COc1ccc(C(=O)Nc2nc(-c3ccc([N+](=O)[O-])cc3)c(-c3ccccc3)s2)cc1 | 0 | 0 | 0 | 0 | 0 | -
COC(=O)CN(c1ccccc1)S(=O)(=O)c1cc(Br)ccc1OC | 92.1 | 0 | 0 | 0 | 0 | 0
Cc1ccc(NC(=O)C(C)N2CCN(C)CC2)cc1S(=O)(=O)N1CCOCC1 (stereo unspecified) | 0 | 0 | 0 | 0 | 0 | -
C=CC[C@H](CC(=O)N(CCO)Cc1ccccc1)C(=O)NC[C@H](OC(=O)[C@@H](CC=C)Cc1ccc(F)cc1)c1ccccc1 | 48 | 0 | 0 | 0 | 0 | 0
Fc1ccccc1NC(=S)NNc1ncc(C(F)(F)F)cc1Cl | 50.3 | 0 | 68.2 | 0 | 0 | 0
CC1(C)CC(NC(=O)C2CCN(S(=O)(=O)c3ccc(F)cc3)CC2)CC(C)(C)N1 | 0 | 0 | 0 | 0 | 0 | -
COC(=O)CN1C(=O)[C@H]2[C@@H](c3ccc(C)o3)N3C(=O)CN(Cc4ccccn4)C(=O)[C@@]3(C)[C@H]2C1=O | 104.1 | 0 | 0 | 0 | 0 | 0
CC(C)(C)c1ccc(OCC(=O)NCCN2CCOCC2)cc1 | 0 | 0 | 0 | 0 | 0 | -
CC(C(Sc1ccccc1N)c1ccccc1)[N+](=O)[O-] (stereo unspecified) | 29.5 | 0 | 0 | 0 | 0 | 0
O=C1CC2C(CCC23OCCO3)c2ccc3ccccc3c21 (stereo unspecified) | 0 | - | 0 | 0 | - | -
COc1ccc(CCNC(=O)COC(=O)Cc2ccc(OC)cc2)cc1 | 63.0 | 0 | 0 | 0 | 0 | 0
O=C1c2cccc3c([N+](=O)[O-])ccc(c23)C(=O)N1c1ccccn1 | 51.8 | 0 | - | 0 | 0 | 52.5
COc1ccc(CC(=O)Nc2cccc(-c3nnc(-c4ccccc4)o3)c2)cc1OC | 0 | - | 0 | 0 | - | -
O=[N+]([O-])c1cc2no[n+]([O-])c2cc1N1CCCCC1 | 99.6 | - | 106.2 | 0 | - | 93.3
Cc1cc(O)cc(=O)n1Cc1ccccc1 | 0 | 0 | 0 | 0 | 0 | -
O=C1NC[C@H](c2ccccc2)OC(=O)[C@@H](Cc2ccc(F)cc2)CC/C=C/C[C@H]1CC(=O)N(CCO)Cc1ccccc1 | 0 | - | 0 | 0 | - | -
O=C(Nc1ccccc1Oc1ccccc1)[C@@H]1O[C@H](CO)[C@H](O)[C@H](O)[C@H]1O | 57.2 | - | - | 0 | - | 70.9
SMILES | CXCR6 block | APJ antagonist | CCR6 antagonist | EBI2 antag | APJ ag | CXCR6 confirm
CCOc1ccccc1NC(=O)c1ccc2c(c1)C(=O)N(CC)C2=O | 0 | 0 | 0 | 0 | 0 | -
CCCCCCCCCCOC(=O)Cn1c(COc2ccc(Cl)cc2)[n+](C)c2ccccc21 | 41 | 0 | 0 | 0 | 0 | 0
Cc1cccc(NC(=O)CN2C(=O)N/C(=C/c3ccc(C)o3)C2=O)c1 | 0 | - | 0 | 0 | - | -
CCOC(=O)CSc1cccc2cccnc12 | 53 | 0 | 69 | 0 | 0 | 65
CCN(CC(=O)Nc1ccc(OC)cc1)C(=O)Cc1ccc(OC)c(S(=O)(=O)N2CCOCC2)c1 | 0 | 0 | 0 | 0 | 0 | -
Cc1cc(C)c2c(=O)n(CC(=O)Nc3ccc(Cl)cc3)sc2n1 | 64.6 | 0 | 0 | 0 | 0 | 0
COc1ccc([C@H]2CC(=O)C=C(c3ccc(Cl)cc3C)C2)cc1 | 0 | 0 | 0 | 0 | 0 | -
O=C(Nc1nnc(-c2cccs2)o1)c1cccc(Oc2ccccc2)c1 | 44.5 | 0 | 0 | 0 | 0 | 0
CCOC(=O)N1CCN(S(=O)(=O)c2cccc3ccc(C)nc23)CC1 | 84 | 0 | 0 | 0 | 0 | 0
CC(C)n1cc(/C=N/Nc2ccc(Cl)c(C(=O)O)c2)c2ccccc21 | 0 | 0 | - | 0 | 0 | -
Cc1nc2ccccc2c(=O)n1-c1cccc(NC(=O)c2cccs2)c1 | 0 | 0 | 0 | 0 | 0 | -
CCc1nnc(NS(=O)(=O)c2ccc(Nc3ccc([N+](=O)[O-])c4nonc34)cc2)s1 | 48.2 | 65.2 | 72.7 | 0 | 0 | 41.6
CC[N+]1(C)CCC(O)(/C=C/c2ccccc2)C(C(=O)/C=C/c2ccccc2)C1 (stereo unspecified) | 40.4 | - | 63.4 | 0 | - | 67.6
c1ccc(CNc2nc(-c3ccccc3)nc3ccccc23)cc1 | 0 | 0 | 0 | 0 | 0 | -
OCC[C@@H]1C[C@H](O)[C@@H](O)[C@]2(Cc3ccccc3CCO2)O1 | 0 | 0 | 0 | 0 | 0 | -
O=C(Nc1ccc(F)c(F)c1)C1CCN(S(=O)(=O)c2cccs2)CC1 | 0 | 0 | 0 | 0 | 0 | -
CC(=NNC(=S)N1CCCCC1)c1cccc(C)n1 | 42.8 | - | 0 | 0 | - | 0
COc1nc(OC)nc(Oc2ccc(Cl)cc2[N+](=O)[O-])n1 | 0 | 0 | 0 | 0 | 0 | -
Cc1ccc(S(=O)(=O)N2CCOCC2)cc1NC(=O)c1ccc(F)cc1F | 0 | 0 | 0 | 0 | 0 | -
Cc1cccc(C(=O)NCC(=O)N2CCCC2)c1 | 40.3 | 0 | 0 | 0 | 0 | 0
Cc1ccc(C(=O)NC(=S)Nc2ccc(NC(=O)c3cccs3)cc2)cc1[N+](=O)[O-] | 28 | 0 | 50 | 0 | 0 | 0
C=CCN(CC=C)C(=S)NC(=O)c1ccc(-c2ccccc2)cc1 | 52.8 | 0 | - | 0 | 0 | 72.8
Cc1cc(NC(=O)CCN2C(=O)C3C4CCC(C4)C3C2=O)c(C)cc1Br (stereo unspecified) | 0 | 0 | 0 | 0 | 0 | -
Cn1c(N)c(Sc2ccc(F)cc2)c(=O)n(C)c1=O | 0 | 0 | 0 | 0 | 0 | -
CCOc1ccc(NC(=O)Cn2sc3nc(C)cc(C)c3c2=O)cc1 | 38.1 | 0 | 0 | 0 | 0 | 0
C=C1C(=O)c2sccc2C(c2ccc(OC)c(OC)c2)C1COC(C)=O (stereo unspecified) | 93.9 | - | 92.4 | 60.5 | - | 97.4
O=C(NCCCN1CCOCC1)c1cc2c(s1)CSC2 | 43.9 | 0 | 0 | 0 | 0 | 0
O=C(CCSc1ccc(Cl)cc1)NC1CCCCC1 | 0 | 0 | 0 | 0 | 0 | -
Cc1ccc(S(=O)(=O)N(C)C)cc1NC(=O)COC(=O)Cc1cccs1 | 0 | 0 | 0 | 0 | 0 | -
CC(=O)c1cccc(NC(=O)C2CCCN2S(=O)(=O)c2cccs2)c1 (stereo unspecified) | 0 | - | - | 0 | - | -

Assay outcomes from PubChem BioAssay.
